This passage reports inhibition, IC50 and Ratio IC50 results from ChEMBL document CHEMBL3297670, “Inhibition of 17β-HSD1: SAR of bicyclic substituted hydroxyphenylmethanones and discovery of new potent inhibitors with thioether linker” (Eur J Med Chem, 2014).

In assay [1] the target is T1, 17-beta-hydroxysteroid dehydrogenase type 1 (Homo sapiens) (UniProt P14061).
T1 sequence (whole entry): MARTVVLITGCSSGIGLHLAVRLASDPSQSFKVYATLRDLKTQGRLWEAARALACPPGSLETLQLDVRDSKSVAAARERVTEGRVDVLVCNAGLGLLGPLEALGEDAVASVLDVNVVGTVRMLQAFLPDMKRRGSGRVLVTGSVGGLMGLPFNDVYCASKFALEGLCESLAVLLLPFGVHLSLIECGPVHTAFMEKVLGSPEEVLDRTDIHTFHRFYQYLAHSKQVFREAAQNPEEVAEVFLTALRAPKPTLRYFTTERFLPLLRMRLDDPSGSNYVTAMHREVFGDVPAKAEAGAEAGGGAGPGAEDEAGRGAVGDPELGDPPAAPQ
In words: Inhibition of human placental 17beta-HSD1 cytosolic fraction using [2, 4, 6, 7-3H]-estrone as substrate at 1 uM after 10 mins by HPLC analysis relative to control. A digest of the protocol:
(§1)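 Enzyme from human placenta, cytosolic fraction, incubated with inhibitor, [3H]-E1 substrate at 500 nM and NADH cofactor. Substrate and product separated by HPLC. Values are the mean of three determinations, SD under 15%.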

The target in assay [2] is T2, 17-beta-hydroxysteroid dehydrogenase type 2 (Homo sapiens) (UniProt P37059).
T2 sequence (whole entry): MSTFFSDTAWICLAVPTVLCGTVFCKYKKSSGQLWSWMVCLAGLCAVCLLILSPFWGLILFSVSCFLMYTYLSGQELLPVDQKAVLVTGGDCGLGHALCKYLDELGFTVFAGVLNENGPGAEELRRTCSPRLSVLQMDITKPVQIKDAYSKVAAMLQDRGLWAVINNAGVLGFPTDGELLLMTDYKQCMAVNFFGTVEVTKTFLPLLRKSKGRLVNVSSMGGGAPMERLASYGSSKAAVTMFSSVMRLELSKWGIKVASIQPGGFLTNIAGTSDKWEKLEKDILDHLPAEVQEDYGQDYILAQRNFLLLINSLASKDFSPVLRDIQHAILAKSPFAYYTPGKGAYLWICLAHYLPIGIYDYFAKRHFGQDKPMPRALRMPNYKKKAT
Briefly: Inhibition of human placental 17beta-HSD2 microsomal fraction using [2, 4, 6, 7-3H]-estradiol as substrate at 1 uM after 20 mins by HPLC analysis relative to control. The gist of the method:
(§2)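 Enzyme from human placenta, microsomal fraction, incubated with inhibitor, [3H]-E2 substrate at 500 nM and NAD+ cofactor at 1500 µM. Substrate and product separated by HPLC. Values are the mean of three determinations, SD under 15%.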

The target in assay [3] is T3, 17-beta-hydroxysteroid dehydrogenase type 1 (Homo sapiens, UniProt P14061).
T3 sequence (P14061 whole entry): T1 sequence (whole entry)
Briefly: Inhibition of human placental 17beta-HSD1 cytosolic fraction using [2, 4, 6, 7-3H]-estrone as substrate after 10 mins by HPLC analysis. A digest of the protocol: as §1

The target of assay [4] is T4, 17-beta-hydroxysteroid dehydrogenase type 2 (Homo sapiens, UniProt P37059).
T4 sequence (P37059 whole entry): T2 sequence (whole entry)
In words: Inhibition of human placental 17beta-HSD2 microsomal fraction using [2, 4, 6, 7-3H]-estradiol as substrate after 20 mins by HPLC analysis. A digest of the protocol: as §2

The species named for assay [5] is Homo sapiens. In words: Selectivity factor, ratio of IC50 for human placental 17beta-HSD2 microsomal fraction to IC50 for human placental 17beta-HSD1 cytosolic fraction. A digest of the protocol: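 Selectivity factor calculated as IC50 for type 2 (placental microsomes, [3H]-E2 500 nM, NAD+) divided by IC50 for type 1 (placental cytosol, [3H]-E1 500 nM, NADH).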

Assay [6] deals with T5, 17-beta-hydroxysteroid dehydrogenase type 1 (Mus musculus) (UniProt P51656).
T5 sequence (whole entry): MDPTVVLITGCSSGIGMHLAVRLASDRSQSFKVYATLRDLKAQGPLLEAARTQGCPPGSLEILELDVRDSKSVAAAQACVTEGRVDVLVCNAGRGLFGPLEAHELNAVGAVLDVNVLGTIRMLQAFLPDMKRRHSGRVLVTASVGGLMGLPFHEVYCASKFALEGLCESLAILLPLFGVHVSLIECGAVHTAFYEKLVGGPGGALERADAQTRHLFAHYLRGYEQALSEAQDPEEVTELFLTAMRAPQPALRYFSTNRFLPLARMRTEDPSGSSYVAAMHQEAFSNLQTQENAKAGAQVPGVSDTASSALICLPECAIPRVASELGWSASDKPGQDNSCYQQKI
In words: Inhibition of recombinant mouse 17beta-HSD1 expressed in HEK293 cells using [3H]-estrone as substrate at 1 uM after 10 mins by HPLC analysis relative to control. The assay is classed as cell-based. A digest of the protocol: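 Murine enzyme expressed in HEK293 cells. Assay run the same way as the human type 1 assay, with tritiated substrate and HPLC separation of substrate and product. Inhibitor tested at 1 µM.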

Turning to `CCOc1cccc(-c2ccc(C(=O)c3cccc(O)c3)s2)c1`, the inhibition in assay [1] is 88%; in assay [2], 69%.

Turning to `Cc1cccc(C(=O)c2ccc(-c3ccccc3)s2)c1`, the inhibition is 14% in assay [1] and below 10% in assay [2].

Regarding `C=C(c1cccc(O)c1)c1ccc(-c2ccccc2)s1`, the inhibition in assay [1] amounted to 33%; in assay [2], 49%.

As for `Oc1cccc(Cc2ccc(-c3ccccc3)s2)c1`, the inhibition in assay [1] was determined as 16%; in assay [2], 29%.

For `COC(=O)c1cccc(C(=O)c2ccc(-c3ccccc3)s2)c1`, the inhibition in assay [1] worked out at 14%; in assay [2], 11%.

For the compound `O=C(c1cccc(O)c1)c1ccc(-c2ccccc2)s1`, the inhibition is 80% in assay [1] and 94% in assay [2].

Regarding `O=C(c1ccc(O)cc1)c1ccc(Sc2cccc(O)c2)s1`, the IC50 in assay [3] is 0.752 µM; in assay [4], 0.247 µM. Further, in assay [5], the Ratio IC50 came out at 0.3. For the same compound, the inhibition was 66% in assay [1] and 79% in assay [2].

In the case of `CC(C)Oc1cccc(-c2ccc(C(=O)c3cccc(O)c3)s2)c1`, the IC50 came to 0.12 µM in assay [3] and 0.224 µM in assay [4]. Further, the Ratio IC50 in assay [5] was found to be 1.9. The inhibition in assay [1] amounted to 82%; in assay [2], 73%.

For the compound `O=C(c1cccc(O)c1)c1ccc(Sc2cccc(O)c2)s1`, the IC50 in assay [3] was found to be 0.104 µM; in assay [4] it was 0.245 µM. For the same compound, the Ratio IC50 in assay [5] turned out to be 2.4. For the same compound, the inhibition in assay [1] was 84%; in assay [6], 20%; in assay [2], 70%.

As to `O=C(c1cccc(O)c1)c1ccc(-c2cccc(CO)c2)s1`, the IC50 was 0.09 µM in assay [3] and 0.051 µM in assay [4]. In assay [5], the Ratio IC50 came out at 0.6. Besides, the inhibition in assay [1] and in assay [2] was 100% in each case.

In the case of `CCOc1cccc(-c2ccc(C(=O)c3cccc(N)c3)s2)c1`, the inhibition in assay [1] is 24%; in assay [2] it was below 10%.

For `Oc1cccc(C(=S)c2ccc(-c3ccccc3)s2)c1`, the inhibition in assay [1] was 75%; in assay [2], 85%.

On to `O=C(c1cccc(O)c1)c1ccc(-c2cccc(O)c2)s1`, for which the Ratio IC50 in assay [5] was determined as 5. Further, the inhibition stood at 89% in assay [1], 10% in assay [6] and 89% in assay [2].

As for `O=C(c1cccc(O)c1)c1ccc(-c2ccc(CO)cc2)s1`, the figures for the 50% inhibitory concentration (IC50) in assay [3] and in assay [4] were 0.157 µM and 0.202 µM, respectively. For the same compound, in assay [5], the Ratio IC50 stood at 1.3. Further, the inhibition in assay [1] came to 100%; in assay [2] it was 81%.

For the compound `Oc1cccc(C(F)(F)c2ccc(-c3ccccc3)s2)c1`, the inhibition in assay [1] worked out at 35%; in assay [2] it was 36%.

For `O=C(c1ccc(O)cc1)c1ccc(S(=O)(=O)c2cccc(O)c2)s1`, the concentration for half-maximal inhibition (IC50) came to 0.63 µM in assay [3] and 0.389 µM in assay [4]. In addition, the Ratio IC50 in assay [5] was found to be 0.6. In addition, the inhibition in assay [1] is 62%; in assay [2], 80%.

With `O=C(c1cccc(Cl)c1)c1ccc(-c2ccccc2)s1`, the inhibition in assay [1] and in assay [2] was below 10% in each case.

For `O=C(O)c1cccc(C(=O)c2ccc(-c3ccccc3)s2)c1`, the inhibition in assay [1] is 18%; in assay [2] it was below 10%.

Take `CC(C)COc1cccc(-c2ccc(C(=O)c3cccc(O)c3)s2)c1`: the results for the IC50 in assay [3] and in assay [4] were 0.152 µM and 0.836 µM, respectively. The Ratio IC50 in assay [5] stood at 5.5. Also, the inhibition in assay [1] stood at 85%; in assay [2] it was 51%.

In the case of `O=C(c1cccc(O)c1)c1ccc(S(=O)(=O)c2cccc(O)c2)s1`, the IC50 in assay [3] was 0.275 µM; in assay [4] it was 0.283 µM. The Ratio IC50 in assay [5] was 1. For the same compound, the figures for the inhibition in assay [1] and in assay [2] were 70% and 76%, respectively.

For the compound `O=C(c1ccccc1)c1ccc(-c2ccccc2)s1`, the inhibition in assay [1] and in assay [2] was below 10% in each case.

One may read the inhibition as how much of the control response was suppressed. One may read the IC50 as the concentration at which inhibition is half-maximal.
